Laboratory results from ChEMBL document CHEMBL1154436, “Synthesis, pharmacological activity and hydrolytic behavior of ethylenediamine and benzathine conjugates of ibuprofen” (Eur J Med Chem, 2008).

How the values were obtained:
Mus musculus [1] = test: Analgesic activity in Swiss albino mouse assessed as protection against acetic acid-induced writhing at 20 mg/kg, po administered 3 hrs mins before acetic acid challenge relative to control; assay type: functional
Outline: (§1)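 Mice, four groups of six: vehicle control 5 ml/kg, or test drug as a homogeneous suspension in 0.5% w/v aqueous sodium CMC (stocks 1, 1.05, 1.49 mg/ml), 0.5–0.6 ml orally, doses molecularly equivalent to ibuprofen 20 mg/kg. Acetic acid given i.p. at 1 ml/100 g body weight. Writhings counted over 10 min. Protection % = 100 − (test/control writhings × 100). Mean ± S.E.M.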

Rattus norvegicus [2] = test: Gastrointestinal toxicity in Wistar rat assessed ulcer index at 100 mg/kg, po after 17 hrs; assay type: organism-based; parameters: dose 100 mg/kg, route oral; conditions: in vivo
Outline: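 Adult Wistar rats (150–200 g), four groups of six, fasted 8 h before dosing. Vehicle control, ibuprofen 100 mg/kg, or conjugate at a dose molecularly equivalent to ibuprofen 100 mg/kg. Killed 17 h after dosing, with food and water ad libitum. Gastric mucosa examined with a 4× binocular magnifier. Lesions classed as large (>2 mm), small (1–2 mm) or punctiform (<1 mm) and scored. Index = treated mean score minus control mean score.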

Rattus norvegicus [3] = test: Antiinflammatory activity in Wistar rat assessed as inhibition of carrageenan-induced paw edema at 20 mg/kg, po administered 30 mins before carrageenan challenge measured 24 hrs after post drug dose; assay type: functional
Outline: (§2)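 Wistar rats (150–200 g), four groups of six. Drug given orally, 0.75–1.0 ml of a suspension in 0.5% w/v sodium CMC (stocks 4, 4.23, 5.99 mg/ml), dose molecularly equivalent to ibuprofen 20 mg/kg. Control group received no drug. Carrageenan 1%, 0.1 ml, injected subplantar into the left hind paw 30 min after dosing. Paw volume measured before and after treatment. Inhibition % = [(Vt−V0)control − (Vt−V0)treated]/(Vt−V0)control × 100. One-way ANOVA versus control.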

Rattus norvegicus [4] = test: Antiinflammatory activity in Wistar rat assessed as inhibition of carrageenan-induced paw edema at 20 mg/kg, po administered 30 mins before carrageenan challenge measured 3 hrs after post drug dose; assay type: functional; outline: as §2
Rattus norvegicus [5] = test: Antiinflammatory activity in Wistar rat assessed as inhibition of carrageenan-induced paw edema at 29.98 mg/kg, po administered 30 mins before carrageenan challenge measured 24 hrs after post drug dose; assay type: functional; outline: as §2
[6] = Chemical stability assessed as hydrolysis in hydrochloric acid buffer at pH 1.2; assay type: physicochemical
Outline: (§3)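 Hydrolysis in HCl (pH 1.2) or phosphate (pH 7.4) buffer, 0.05 M total buffer, ionic strength held at 0.5 M with KCl, 37 °C. Released parent drug measured by UV in a chloroform extract. At pH 7.4, sampled at 0.5–10 h. pH 1.2 assay run 2 h. First-order k = 2.303/t·log(a/(a−x)), t in minutes; half-life derived. Mean of three sets.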

[7] = Chemical stability assessed as hydrolysis in phosphate buffer at pH 7.4; assay type: physicochemical; outline: as §3
Rattus norvegicus [8] = test: Antiinflammatory activity in Wistar rat assessed as inhibition of carrageenan-induced paw edema at 29.98 mg/kg, po administered 30 mins before carrageenan challenge measured 3 hrs after post drug dose; assay type: functional; outline: as §2
Mus musculus [9] = test: Analgesic activity in Swiss albino mouse assessed as protection against acetic acid-induced writhing at 29.98 mg/kg, po administered 3 hrs mins before acetic acid challenge relative to control; assay type: functional; outline: as §1
Rattus norvegicus [10] = test: Antiinflammatory activity in Wistar rat assessed as inhibition of carrageenan-induced paw edema at 21.15 mg/kg, po administered 30 mins before carrageenan challenge measured 24 hrs after post drug dose; assay type: functional; outline: as §2
Mus musculus [11] = test: Analgesic activity in Swiss albino mouse assessed as protection against acetic acid-induced writhing at 21.15 mg/kg, po administered 3 hrs mins before acetic acid challenge relative to control; assay type: functional; outline: as §1
Rattus norvegicus [12] = test: Antiinflammatory activity in Wistar rat assessed as inhibition of carrageenan-induced paw edema at 21.15 mg/kg, po administered 30 mins before carrageenan challenge measured 3 hrs after post drug dose; assay type: functional; outline: as §2

Row | Compound | Activity (Mus musculus [1]) | UI (Rattus norvegicus [2]) | inhibition in vivo at 20 mg/kg (Rattus norvegicus [3]) | inhibition in vivo at 20 mg/kg (Rattus norvegicus [4]) | inhibition in vivo at 29.98 mg/kg (Rattus norvegicus [5]) | Stability [6] | half-life [7] | inhibition in vivo at 29.98 mg/kg (Rattus norvegicus [8]) | Activity (Mus musculus [9]) | inhibition in vivo at 21.15 mg/kg (Rattus norvegicus [10]) | Activity (Mus musculus [11]) | inhibition in vivo at 21.15 mg/kg (Rattus norvegicus [12])
1 | CC(C)Cc1ccc(C(C)C(=O)O)cc1 (stereo not given) [IBUPROFEN] | 23.42% | 13.51 | 35.6% | 52.1% | – | – | – | – | – | – | – | –
2 | CC(C)Cc1ccc(C(C)C(=O)N(CCN(Cc2ccccc2)C(=O)C(C)c2ccc(CC(C)C)cc2)Cc2ccccc2)cc1 (mixture of isomers) | – | – | – | – | 32.4% | Stable | 1.38 h | 53.5% | 35.84% | – | – | –
3 | CC(C)Cc1ccc(C(C)C(=O)NCCNC(=O)C(C)c2ccc(CC(C)C)cc2)cc1 (mixture of isomers) | – | 4.63 | – | – | – | Stable | 1.16 h | – | – | 38% | 29.63% | 48%
